# Assay outcomes deposited in PubChem BioAssay by several laboratories.
# Pemphigus Ab inh = blocks pemphigus antibody binding to human desmoglein-3 | P32926 | binding (percent of control), % at 10 µM | AID 588358 | actives 0.48% (n = 310,000) | DSG3-coupled beads, scFv-anti-DSG3-GFP binding, flow cytometry; stronger effect = lower value;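 active = binding more than 3 SD below its plate's average and above zero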;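 note: hits lower antibody fragment binding to DSG3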
# Target sequence (P32926 whole entry, looked up, the tested form may be a part): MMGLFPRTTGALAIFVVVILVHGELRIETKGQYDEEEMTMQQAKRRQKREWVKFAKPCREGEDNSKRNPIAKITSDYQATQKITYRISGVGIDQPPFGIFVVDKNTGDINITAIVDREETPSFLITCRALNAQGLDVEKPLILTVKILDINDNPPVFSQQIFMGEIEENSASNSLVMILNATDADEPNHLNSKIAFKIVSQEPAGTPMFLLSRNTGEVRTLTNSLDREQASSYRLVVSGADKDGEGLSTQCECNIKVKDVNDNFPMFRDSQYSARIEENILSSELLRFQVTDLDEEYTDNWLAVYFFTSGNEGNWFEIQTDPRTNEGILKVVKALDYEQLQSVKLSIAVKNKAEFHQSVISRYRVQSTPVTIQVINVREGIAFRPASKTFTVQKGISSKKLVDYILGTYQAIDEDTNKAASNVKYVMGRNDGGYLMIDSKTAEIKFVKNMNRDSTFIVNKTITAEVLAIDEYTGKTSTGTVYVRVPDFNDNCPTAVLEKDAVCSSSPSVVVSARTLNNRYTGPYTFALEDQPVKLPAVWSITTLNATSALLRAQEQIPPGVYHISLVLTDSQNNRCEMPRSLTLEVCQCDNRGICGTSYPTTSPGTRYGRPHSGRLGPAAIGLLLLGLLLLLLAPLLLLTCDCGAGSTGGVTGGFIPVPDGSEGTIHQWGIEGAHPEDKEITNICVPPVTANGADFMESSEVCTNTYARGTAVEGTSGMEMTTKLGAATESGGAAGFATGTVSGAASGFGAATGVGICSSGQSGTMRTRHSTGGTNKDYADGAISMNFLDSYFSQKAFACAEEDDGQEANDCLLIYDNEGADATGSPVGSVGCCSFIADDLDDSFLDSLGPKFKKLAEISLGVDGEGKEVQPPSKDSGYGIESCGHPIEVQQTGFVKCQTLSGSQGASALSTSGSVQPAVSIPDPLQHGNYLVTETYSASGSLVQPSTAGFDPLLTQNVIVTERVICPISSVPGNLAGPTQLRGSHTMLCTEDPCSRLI
# Efflux pump inh = antifungal efflux pump inhibition, Nile Red retention | S. cerevisiae Candida pump triplex | inhibition, % at 10 µM | actives 0.44% (n = 330,000) | AID 485275;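 active = plate passing quality check with inhibition over a set limit, or well fluorescence over plate mean plus 4 SD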;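 note: Nile Red retained in pooled yeast measured as flow cytometry median fluorescence; 0% = buffer negative control and 100% = Enniatin B positive control; higher means more Nile Red kept so more efflux inhibition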
# Arr AP2 block = human beta-arrestin and AP2 interaction inhibition; FITC-arrestin peptide / GST-AP2 beads, flow cytometry; AP2 beta2 appendage carries R879A mutation; inhibition, % at 10 µM; actives 0.31% (n = 340,000);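 active = inhibition above a set limit, near 3 SD of compounds lacking own fluorescence, cut at about 54% in these data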;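 note: plate controls were DMSO wells for no effect and 5 µM unlabelled arrestin peptide for full effect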
#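 System: GST-AP2 R879A bound to glutathione beads, E. coli-expressed. Also added: 50 nM FITC-arrestin peptide. Schedule: compound with beads 12 min RT, then probe 1 h RT. Signal: bead flow cytometry, FITC channel. Read-out basis: percent response.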
# Neddylation inh = cullin neddylation inhibition. P61081+Q13564. inhibition, % at 25 µM. actives 0.58% (n = 360,000). TR-FRET cullin neddylation, biochemical; in the data active = inhibition above about 36%
# Arr-AP2 CP1 = inhibitors of human beta-arrestin and AP2 interaction. shares compounds with Arr AP2 block. GST-AP2 beads, FITC arrestin peptide binding, flow cytometry; GST-fused beta2-adaptin appendage, R879A mutant. inhibition, % at 10 µM. actives 2% (n = 1,300);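 active = inhibition above a set limit, roughly 3 SD of non-fluorescent compound noise, cut at about 38% in these data; inactive = inhibition at or below that limit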;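 note: loss of bead fluorescence from 50 nM FITC arrestin peptide bound to appendage; 0% = negative control wells and 100% = excess unlabelled arrestin peptide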
# GST GSH counter = counter-screen for beta-arrestin AP2 inhibitors: GST-GSH bead binding; actives 2% (n = 1,300); inhibition, % at 10 µM; GST-fluorescein binding to GSH beads, fluorescence; shares compounds with Arr AP2 block;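 active = inhibition above 50%, about 3 SD of the inhibition seen with non-fluorescent compounds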;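 note: fluorescein maleimide labelled GST captured on 4 micron glutathione beads; higher means more loss of bead fluorescence from quenching or blocked binding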
# * = called active by the depositor; . = no result given. A selection: hits, their analogues and other compounds. The true share with any hit is near 1.7%.
SMILES,Pemphigus Ab inh,Efflux pump inh,Arr AP2 block,Neddylation inh,Arr-AP2 CP1,GST GSH counter
COc1ccc(CN(C)C(=O)c2cc(S(=O)(=O)N3CCOCC3)ccc2N2CCCC2)cc1,.,0.2,5.7,15.3,-2.5,-3.9
Cc1ccc(CN2C(=O)CCC2C(=O)NCCCN2CCC(C)CC2)cc1 (centres undefined),109.4,.,-2.7,25.1,-1.7,9.6
COc1ccccc1N1CCN(C(=O)CSc2ncnc3scc(-c4ccccc4)c23)CC1,102.0,-0.1,60.3*,-105.7,4.5,1.9
COc1cccc(C2Nc3ccccc3NC3=C2C(=O)CC(C)(C)C3)c1 (centres undefined),101.2,-0.1,8.3,-11.1,.,.
CCOc1cccc(OCCCNCCCOC)c1,104.9,0.1,92.5*,6.9,4.4,-6.0
COc1ccc(-n2nc3ccc(N)cc3n2)cc1,97.8,.,.,.,.,.
Cc1ccc(C)c(/C=N/NC(=S)NCCc2ccccc2)c1,101.5,0.2,24.8,6.5,.,.
O=C(NCCN1CCOCC1)C1CCC(=O)N1Cc1ccc(F)cc1 (centres undefined),98.2,-0.1,-2.3,-3.5,-5.0,1.2
COc1ccc(CCC(C)NCC(C)c2ccccc2)cc1 (centres undefined),122.9,0.2,30.7,-2.4,.,.
COC(=O)c1ccc(N2C(=O)C3CC=CC(C)C3C2=O)cc1 (centres undefined),94.3,0.0,8.2,-1.5,.,.
COc1ccc(OCCC(=O)Nc2nccs2)cc1,91.2,0.2,54.3*,2.3,-3.9,0.6
O=C(Nc1ccc(OC(F)F)cc1)c1cc(S(=O)(=O)N2CCOCC2)ccc1N1CCCC1,101.9,.,27.9,12.4,0.6,2.0
COc1cccc(/C=N/NC(=O)COc2cccc3cccnc23)c1O,104.9,0.0,60.2*,0.3,-10.7,-0.7
COc1ccc(N2CC(O)=C(c3nc(-c4ccc(Br)cc4)cs3)C2=N)cc1,95.3,0.0,20.0,27.4,.,.
Cc1ccc(CN(C(=O)c2csnn2)C(C(=O)NC2CCCC2)c2ccc(C)o2)cc1 (centres undefined),104.2,-0.4,-6.9,2.0,.,.
Cc1ccc(/C=C2\SC(=S)N(CC3CCCO3)C2=O)o1 (centres undefined),.,-0.2,1.6,9.7,.,.
COC(=O)c1cc(C(=O)OCC(=O)NC2CCS(=O)(=O)C2)cc([N+](=O)[O-])c1 (centres undefined),103.4,-0.3,11.1,-36.4,.,.
CC(Oc1cccc(Cl)c1)C(=O)Nc1cc(S(=O)(=O)N2CCOCC2)ccc1N1CCCC1 (centres undefined),100.7,0.0,62.4*,-17.1,2.5,0.8
Cc1ccccc1CN(c1ccc(C(=O)N2CCN(C)CC2)cc1)S(C)(=O)=O,112.7,0.4,5.7,0.7,.,.
CN(Cc1ccccc1)C(=O)CSc1n[nH]c(N)n1,117.5,-0.1,11.3,2.7,.,.
CCOc1cc(NC(=S)NCCCN2CCOCC2)c(OCC)cc1NC(=O)c1ccc(C)cc1,98.7,0.1,57.7*,9.3,-1.7,-7.3
CCOC(=O)c1cc2c(ccn2C)n1Cc1ccc(Cl)cc1,96.1,0.1,54.3*,20.3,-8.5,-2.5
O=C(CSc1ccc2nnc(-c3cccnc3)n2n1)Nc1ccccc1,104.2,0.2,9.1,-7.0,.,.
Cc1ccc(CN2C(=O)CCC2C(=O)NCCCN2CCOCC2)cc1 (centres undefined),101.5,0.1,91.8*,3.7,5.3,-1.0
O=C1CCCC(O)=C1Sc1ccccc1C(=O)O,98.0,0.0,74.1*,6.8,11.4,7.0
SMILES,Pemphigus Ab inh,Efflux pump inh,Arr AP2 block,Neddylation inh,Arr-AP2 CP1,GST GSH counter
CCn1c(=O)n(CC)c2cc(N3CCCC3)c(NC(=O)c3cc(Br)ccc3OC)cc21,.,0.2,.,.,4.0,1.5
COc1ccc(NC(=O)[C@H](C)NC(=O)C2CCN(S(=O)(=O)c3ccc(C)cc3)CC2)cc1,90.4,-0.3,-8.6,2.6,.,.
Cc1ccc(-c2csc3ncnc(N4CCN(c5ccccc5O)CC4)c23)cc1,96.6,0.1,4.3,-13.5,.,.
O=C(NC1CCCCCC1)c1cc(S(=O)(=O)N2CCOCC2)ccc1N1CCCCC1,.,0.1,-8.2,12.1,-8.1,-3.9
COc1ccc(CNC(=O)COC(=O)CCC2CCCCC2)cc1,116.8,0.8,-2.0,11.3,.,.
Cc1ccc(CN2C(=O)CCC2C(=O)NCCN2CCN(c3cccc(Cl)c3)CC2)cc1 (centres undefined),108.5,0.1,5.8,-3.2,6.6,1.7
O=C(NCC(=O)N1CCC2(CC1)NCCc1[nH]cnc12)c1ccc(F)cc1,105.2,0.0,-3.8,-14.2,.,.
COc1ccc2oc(C(=O)NCC3CCCO3)c(C)c2c1 (centres undefined),107.5,0.0,2.2,.,.,.
CC(=O)Cn1c2ccccc2n2nc(CCC(=O)O)c(=O)nc12,102.8,0.0,-5.9,.,.,.
Oc1c(CNc2ccccc2)cc(COCc2ccccc2)c2cccnc12,107.7,0.4,55.4*,11.4,4.2,0.9
Cc1cc(C)c(OCC(=O)Nc2ccccc2N2CCCCC2)c(C)c1,102.5,0.1,0.9,4.2,.,.
O=C(c1cccc([N+](=O)[O-])c1)c1ccc2[nH]c(=O)[nH]c2c1,110.0,0.0,5.0,-33.7,.,.
O=C(O)CCCn1cc(NC(=O)COc2ccccc2[N+](=O)[O-])cn1,.,0.1,15.9,-14.2,.,.
Cc1cccc(C2Nc3ccccc3C(=O)N2c2ccccc2)n1 (centres undefined),97.5,0.0,-3.4,.,.,.
Cc1cc(NC(=O)c2cc(-c3ccc(C)s3)nc3ccccc23)no1,79.7,-0.2,103.4*,.,22.2,38.3
COc1ccc(S(=O)(=O)NCCC(=O)N2CCCC2)cc1N(C)S(C)(=O)=O,97.5,0.0,55.9*,-6.5,-1.7,-9.9
C[C@H]1CN([C@@H](C)CO)C(=O)CCCn2nncc2CO[C@@H]1CN(C)C(=O)Nc1cccc2ccccc12,106.5,.,.,1.8,.,.
O=C(NCC1CCCO1)c1ccc2c(c1)C(=O)N(C1CCCCC1)C2=O (centres undefined),89.0,0.0,10.0,-26.2,.,.
Cc1ccc(CN2C(=O)CCC2C(=O)NCc2ccco2)cc1 (centres undefined),103.7,0.1,92.3*,2.3,13.2,1.0
COc1ccc(-c2nc3ccc(C(=O)NCC(OC)OC)cc3nc2-c2ccc(OC)cc2)cc1,98.1,0.2,-4.1,16.5,.,.
CCCC(=O)OCCNc1cc(Sc2nc3ccccc3[nH]2)c2nonc2c1[N+](=O)[O-],95.7,-0.3,54.6*,-13.0,-0.4,6.6
CCCCCCCC[n+]1cccc2c3ccccc3ccc21,97.6,0.1,-13.1,.,.,.
